Screening results from PubChem BioAssay.
Only some compounds are listed: those with a hit (about 3% of all), similar ones and a draw of the others.
Tn6 DDE FP: inhibitors of Tn6 peptide binding to fibrin DD(E), primary screen, biochemical, fluorescence polarization, human fibrin, Tn6 probe; Fibrinogen beta chain (Homo sapiens), P02675; Fibrin DD(E) TRITC-Tn6 fluorescence polarization displacement; inhibition, % at 8.3 µM; 370,000 tested, 0.21% active; AID 720509, 2013;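 active = inhibition above a per-campaign cutoff: mean of compounds within control limits plus 3 SD, cut at about 15% in these data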;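 note: 0% = median of all compound wells on the plate and 100% = blocking peptide control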
Tn7 DDE FP: inhibitors of Tn7 peptide binding to fibrin DD(E), primary screen, biochemical, fluorescence polarization, human fibrin, Tn7 probe; Fibrinogen beta chain (Homo sapiens), P02675; FP displacement of FITC-Tn7 peptide from fibrin DD(E); 0% = median of compound wells per plate; inhibition, % at 8.3 µM; 370,000 tested, 0.13% active;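 active = inhibition above the mean of compounds falling within the control limits plus 3 SD of them, cut at about 14% in these data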;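 note: 0% = plate median of compound wells and 100% = 10 µM Aha-Tn7 peptide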
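Test system: human clot-derived fibrin DD(E) complex / Quantity: 2 µM final DD(E) protein / Incubation: 10 min plus 3 h, room temperature / Measured by: fluorescence polarization / Benchmarks: high control of 10 µM Aha-Tn7 peptide / Replicates: singlicate testing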
PLCg1 inh: PLC-gamma1 enzyme inhibitors, primary screen, biochemical, fluorescence, purified enzyme; inhibition, % at 12.2 µM; AID 720700, 2013; fluorogenic substrate; 1-phosphatidylinositol 4,5-bisphosphate phosphodiesterase gamma-1 (Homo sapiens), P19174; 370,000 tested, 0.84% active; in the data active = inhibition above about 9.5%
proKLK7 act: proKLK7 zymogen activators, primary screen, biochemical, fluorescence intensity | Kallikrein-7 (Homo sapiens), P49862 | purified proKLK7, EDANS-DABCYL substrate fluorescence; 100% is mature enzyme control, 0% vehicle | activation, % at 7 µM | 370,000 tested, 0.9% active;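 active = activation above the mean of all tested compounds plus 3 SD, computed per campaign excluding outliers beyond control limits, cut at about 13% in these data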
CendR NRP1 mod: modulators of CendR peptide binding to NRP-1, primary screen, biochemical, fluorescence polarization, uHTS; inhibition, % at 25 µM; FAM-RPARPAR peptide binding to NRP-1; AID 602438, 2012; 360,000 tested, 0.85% active;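 active = inhibition or corrected inhibition above about 18%, plus a signal ratio from 0.5 to 1.5, limit read from the data, passing the limit was not always enough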
PLC-beta3 inh: human PLC-beta3 inhibitors, primary screen, biochemical, fluorescence; inhibition, % at 12.2 µM; 1-phosphatidylinositol 4,5-bisphosphate phosphodiesterase beta-3 (Homo sapiens), Q01970; 370,000 tested, 0.18% active; AID 720704, 2013; Purified PLC-beta3, fluorogenic substrate; in the data active = inhibition above about 11%;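 note: 0% = median of compound wells on plate and 100% = full blocker control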
Tn6 DDE ctr: DD(E)-Tn6 binding inhibition, counter-screen. shares compounds with Tn6 DDE FP. Fibrin DD(E), TRITC-Tn6 fluorescence polarization displacement; 0% = median of compound wells, not DMSO. inhibition, % at 8.3 µM. 680 tested, 2% active. AID 720621;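 active = inhibition above the mean of test compounds lying between the control limits plus 3 SD of those, cut at about 14% in these data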;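 note: 0% = median of compound wells and 100% = wells with Aha-Tn7 blocking peptide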
Tn6 DDE conf: inhibitors of Tn6 peptide binding to fibrin DD(E), confirmation, biochemical, fluorescence polarization, human fibrin, Tn6 probe. 680 tested, 10% active. shares compounds with Tn6 DDE FP. inhibition, % at 8.3 µM. FP displacement of TRITC-Tn6 peptide from DD(E); 0% = per-plate median of test wells;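 active = inhibition above the mean of compounds lying within the control limits plus 3 SD, cut at about 16% in these data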;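 note: 100% = high control wells holding a competing inhibitor peptide at 10 µM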
Numbers without * were called inactive.

CCOc1ccc(CCNC(=O)c2cc3ccsc3n2C)cc1OC was read as Tn6 DDE FP 1, Tn7 DDE FP -1, PLCg1 inh 5, proKLK7 act 0 and PLC-beta3 inh 0.
Screening O=C(CSc1nnc(CNC(=O)c2ccco2)o1)NC1CCCC1 returned Tn6 DDE FP 16*, Tn7 DDE FP 7, PLCg1 inh 0, proKLK7 act 0, CendR NRP1 mod -3, PLC-beta3 inh 1, Tn6 DDE ctr 0 and Tn6 DDE conf -3.
For CCCNC(=O)N[C@@H](CCSC)C(=O)OC the results were Tn6 DDE FP -3, Tn7 DDE FP -10, PLCg1 inh -2, proKLK7 act 0, CendR NRP1 mod -11 and PLC-beta3 inh 3.
c1ccc2cc(Cn3ccc4ccc(-c5ccc6cc[nH]c6c5)cc43)ccc2c1 was read as Tn6 DDE FP -3, Tn7 DDE FP 9, PLCg1 inh -56, proKLK7 act -2 and PLC-beta3 inh -87.
For COC(=O)C1CN(Cc2cn(Cc3ccc(OC)cc3)nn2)CCS(=O)(=O)N1Cc1ccc(F)cc1 (configuration not stated) the results were Tn6 DDE FP -3, Tn7 DDE FP 4, PLCg1 inh -1, proKLK7 act 0 and PLC-beta3 inh 3.
`O=C1c2cccc(NCCCNCCO)c2C(=O)c2cccc(NCCCNCCO)c21` gave Tn6 DDE FP 21*, Tn7 DDE FP -6, PLCg1 inh 0, proKLK7 act 0, CendR NRP1 mod 1, PLC-beta3 inh -7, Tn6 DDE ctr 7 and Tn6 DDE conf 32*.
Screening Oc1ccc(C[C@@H]2CNC(=S)N2CCc2cc(C(F)(F)F)cc(C(F)(F)F)c2)cc1 returned Tn6 DDE FP 3, Tn7 DDE FP -3, PLCg1 inh -3, proKLK7 act 0, CendR NRP1 mod 14 and PLC-beta3 inh 0.
For O=C(CSc1nc2ccccc2[nH]1)Nc1nc(-c2ccc(Br)cc2)cs1 the results were Tn6 DDE FP 41*, Tn7 DDE FP -1, PLCg1 inh 3, proKLK7 act 0, CendR NRP1 mod 17, PLC-beta3 inh 0, Tn6 DDE ctr 2 and Tn6 DDE conf -5.
CCC1CCCCN1Cc1nc2ccccc2c(=O)n1CC(C)=O (configuration not stated) was read as Tn6 DDE FP 12, Tn7 DDE FP 2, PLCg1 inh -9, proKLK7 act 0, CendR NRP1 mod -2 and PLC-beta3 inh -18.
`O=C1CCC/C1=C/Nc1ccc2c(c1)OCO2` gave Tn6 DDE FP 21*, Tn7 DDE FP 12, PLCg1 inh -24, proKLK7 act -1, CendR NRP1 mod -7, PLC-beta3 inh -33, Tn6 DDE ctr 3 and Tn6 DDE conf 3.
`O=C(C1CCN(c2ncnc3c2sc2cccc(F)c23)CC1)N1CCN(C(=O)C2CCCO2)CC1` (configuration not stated) gave Tn6 DDE FP 3, Tn7 DDE FP 4, PLCg1 inh -73, proKLK7 act -2 and PLC-beta3 inh -100.
Screening O=C1c2ccccc2CCC12N=NCC2c1ccc(Cl)cc1 (configuration not stated) returned Tn6 DDE FP 17*, Tn7 DDE FP 1, PLCg1 inh -4, proKLK7 act 0, CendR NRP1 mod -10, PLC-beta3 inh -4, Tn6 DDE ctr -5 and Tn6 DDE conf -11.
For OCCN1CCN(CCOc2cccc(Cl)c2)CC1 the results were Tn6 DDE FP 17*, Tn7 DDE FP -7, PLCg1 inh 2, proKLK7 act 0, CendR NRP1 mod -2, PLC-beta3 inh 3, Tn6 DDE ctr 0 and Tn6 DDE conf -4.
`CCOC(=O)c1c(C)[nH]c(O)c1C=Nc1ccc(Cl)cc1` gave Tn6 DDE FP 32*, Tn7 DDE FP -4, PLCg1 inh -26, proKLK7 act 3, CendR NRP1 mod -112, PLC-beta3 inh -35, Tn6 DDE ctr 2 and Tn6 DDE conf -3.
`Cc1ccccc1C(C(=O)NCc1ccco1)N(CC1CCCO1)C(=O)Cn1nnc2ccccc21` (configuration not stated) gave Tn6 DDE FP 19*, Tn7 DDE FP 3, PLCg1 inh 4, proKLK7 act 0, CendR NRP1 mod 9, PLC-beta3 inh 6, Tn6 DDE ctr 2 and Tn6 DDE conf -2.
Screening COc1cc(CCC(=O)OCC(=O)Nc2c(C)cccc2C(C)C)cc(OC)c1OC returned Tn6 DDE FP 16*, Tn7 DDE FP 6, PLCg1 inh -2, proKLK7 act 0, CendR NRP1 mod -2, PLC-beta3 inh 1, Tn6 DDE ctr 9 and Tn6 DDE conf 3.
`COC(=O)/C(=C/Nc1ccc(O)cc1)[N+](=O)[O-]` gave Tn6 DDE FP 46*, Tn7 DDE FP 1, PLCg1 inh -19, proKLK7 act 0, CendR NRP1 mod -13, PLC-beta3 inh -27, Tn6 DDE ctr 1 and Tn6 DDE conf -6.
C=CCN1[C@H](Cc2ccccc2)COc2cccc(N3CCCC3)c2S1(=O)=O was read as Tn6 DDE FP -1, Tn7 DDE FP -4, PLCg1 inh -1, proKLK7 act 0 and PLC-beta3 inh -2.
`CCn1ccc(=N)cc1` gave Tn6 DDE FP 20*, Tn7 DDE FP 5, PLCg1 inh -2, proKLK7 act 0, CendR NRP1 mod 0, PLC-beta3 inh -2, Tn6 DDE ctr 3 and Tn6 DDE conf -8.
For Cc1cc(NC(=O)c2ccc(NS(=O)(=O)c3ccc(F)cc3)cc2)no1 the results were Tn6 DDE FP 17*, Tn7 DDE FP 2, PLCg1 inh 3, proKLK7 act 0, PLC-beta3 inh 4, Tn6 DDE ctr 1 and Tn6 DDE conf -5.
`COC(=O)c1cc2ccccc2c(-c2c(OC)c(C(=O)OC)cc3ccccc23)c1OC` gave Tn6 DDE FP 2, Tn7 DDE FP -1, PLCg1 inh -100, proKLK7 act -4, CendR NRP1 mod 0 and PLC-beta3 inh -121.
